# Compound activity deposited in PubChem by several laboratories.
# Shown is part of a subset that was picked to be rich in hits.
# XBP1 UPR activ – activators of adaptive XBP1 UPR arm, primary screen, cell-based, CHO-XBP1 luciferase reporter, luminescence, uHTS; 330,000 compounds, 0.33% hits; IRE1-XBP1 UPR activation; percent of tunicamycin response, DMSO as zero; activation, % at 20 µM; AID 463104, 2010;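 active = versus positive control, 20 µM dose yields 30% or more activation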;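 also: 100% = tunicamycin at 10 µg/mL and 0% = DMSO only wells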
#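 Material: CHO cell line with stable XBP1 luciferase reporter; buffer or medium: F12 medium containing 10% fetal bovine serum; compound: single point, 20 µM final compound, 1% DMSO; incubation: 6 h treatment, 37 °C; measured by: glow luminescence from Steady-Glo reagent; evaluation: activation, % of tunicamycin; control set: tunicamycin high, DMSO low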
# GAA850 FXN act – FXN promoter activators, primary screen, cell-based, luciferase luminescence, HEK293 lucGAA850 | HEK293 lucGAA850 FXN promoter luciferase reporter, 24 h; percent of 10 µM SAHA response | activation, % at 6 µM | 360,000 compounds, 0.56% hits | AID 540364, 2011;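 active = activation above the average of all compounds screened plus 3 SD, cutoff fixed separately per campaign, cut at about 7.5% in these data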;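 also: 0% = DMSO wells and 100% = 10 µM SAHA wells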
# CHOP inhibitor – inhibitors of CHOP promoter induction, primary screen, cell-based, unfolded protein response, luciferase reporter; CHO-K1 CHOP-promoter luciferase, tunicamycin-induced, 15-18 h; inhibition, % at 10 µM; 220,000 compounds, 3.8% hits; AID 2732, 2010;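 active = compounds that reduced the stress-induced luciferase reporter signal by more than about 70% of percent inhibition, limit read from the data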;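 also: 0% = tunicamycin plus vehicle and 100% = wells without tunicamycin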
# CHOP UPR activ – activators of apoptotic CHOP UPR arm, primary screen, cell-based, CHO-CHOP luciferase reporter, luminescence, uHTS; UPR activation; percent of tunicamycin response over DMSO baseline; activation, % at 10 µM; 330,000 compounds, 0.34% hits;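 active = at 10 µM dose, activation of 40% or more, normalized to positive control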;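 also: 100% = tunicamycin at 10 µg/mL and 0% = DMSO alone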
#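 Material: CHO-CHOP cells, stable luciferase reporter of PERK-eIF2a-CHOP signalling; quantity: 500 reporter cells seeded per well; buffer or medium: F12 medium containing 10% fetal bovine serum; compound: one dose, 10 µM in 0.5% DMSO; incubation: 6 h compound treatment, 37 °C; measured by: Steady-Glo luciferase luminescence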
# Starred values were filed as active, the others as inactive; / = no result given.
SMILES,XBP1 UPR activ,GAA850 FXN act,CHOP inhibitor,CHOP UPR activ
O=C(COC(=O)c1cnc(Cl)c(Cl)c1)c1ccc(F)cc1,4.1,0.6,/,2.3
Cc1ccc(/C=C/C2=NN(Cc3ccccc3Cl)C(=O)CC2)cc1,-2.0,-0.6,73.7*,-1.3
CCC1Oc2ccc(C)cc2N(Cc2cccc(C)c2)C1=O (centres undefined),-0.6,0.2,96.0*,-0.5
CC(C)C[C@H](NC(=O)c1[nH]cnc1C(=O)Nc1ccc(CNC(=O)OC(C)(C)C)cc1)C(=O)OC(C)(C)C,11.5,0.2,84.5*,4.6
CC(C)(C)C(=O)Cn1ncc(N2CCCC2)c(Br)c1=O,-0.6,1.4,11.6,4.4
CN(C)CCCNC(=O)c1ccccn1,0.9,-0.1,-10.5,-1.0
CC(OC(=O)[C@H](C)N=C1NS(=O)(=O)c2ccccc21)C(=O)Nc1ccc(F)c(F)c1F (some centres undefined),/,-2.8,/,/
CC(C)c1ccccc1OCC(=O)NC1CCCc2ccccc21 (centres undefined),0.6,1.2,75.5*,3.5
CC(CCc1ccccc1)NCC(O)c1ccc(O)c(C(N)=O)c1 (centres undefined),-9.7,-2.1,18.6,0.6
O=C(NCc1ccco1)c1cc2n(n1)C(C(F)(F)F)CC(c1ccc(Cl)c(Cl)c1)N2 (centres undefined),4.0,-0.4,88.3*,0.3
COC(=O)NNC(=O)c1ccc(Cl)cc1Cl,-1.1,0.6,12.4,-1.3
CCCCCCSc1nnc(-c2cnn(-c3ccccc3)c2-n2cccc2)n1C,-2.3,0.6,84.2*,-0.3
O=C(CSc1nc2ccccc2c(=O)n1Cc1ccc(Cl)cc1)NCc1cccs1,-2.8,0.0,73.0*,-0.2
CCc1nc2c(OCc3cc(Cl)cc(Cl)c3)cccn2c1N(C)C(=O)Nc1ccccc1OC,/,-1.3,/,/
Cc1nn(Cc2ccc(Cl)c(Cl)c2)c(C)c1NC(=O)c1cc(CC(C)C)on1,0.8,1.1,92.9*,6.1
Cc1nn(CCO)c2nc(-c3cccs3)cc(C(F)(F)F)c12,5.0,3.2,85.2*,0.8
O=C(O)[C@H]1NCCC[C@H]1C(=O)O,/,/,-1.9,/
COc1ccc(/C=N/NC(=O)CCn2nc(C)cc2C)cc1O,-0.3,-1.1,-1.6,1.0
Cc1cc(C(=O)NCC(=O)OC(C(=O)Nc2cc(C(F)(F)F)ccc2Cl)c2ccccc2)ccc1[N+](=O)[O-] (centres undefined),-1.0,0.4,81.7*,0.6
Cc1ccc2[nH]c(=O)c(CN(Cc3nnnn3C3CCCC3)C3CCCCC3)cc2c1,-2.1,-2.7,63.2,-1.5
Cc1cc2ncn(/N=C/c3ccc(-c4ccccc4)o3)c2cc1C,0.6,-0.9,77.4*,-0.1
Cc1cccc(C(=O)NC(=S)Nc2ccc(S(=O)(=O)N(C)c3ccccc3)cc2)c1,-2.8,-0.8,28.3,-3.9
Cc1cccc2c1c1ccc3c(c1n2C)C(=O)C=CC3=O,/,-0.3,78.0*,/
CCOC(=O)c1c(C)[nH]c(C(=O)CSc2ccc(Cl)cc2)c1C,-0.6,5.2,70.2*,2.9
O=C(Cc1ccc(Cl)cc1)NCC(=O)N1CCC2(CC1)NCCc1[nH]cnc12,/,-1.0,/,/
SMILES,XBP1 UPR activ,GAA850 FXN act,CHOP inhibitor,CHOP UPR activ
Cc1ccc(S(=O)(=O)NC(C)C(c2cccs2)N2CCN(c3ccccc3)CC2)cc1 (centres undefined),-0.7,0.7,78.3*,3.4
COc1cc(C)ccc1OCCOc1c(C)cccc1Cl,0.2,-1.0,70.7*,3.0
O=C(NC(c1ccc(-c2ccccc2)cc1)c1cnccn1)C1CCN(CCCOc2ccccc2)CC1 (centres undefined),/,-1.2,/,/
CC(C)N1CCC1(C)C(=O)Nc1nccc2cccnc12 (centres undefined),/,-0.2,/,/
O=[N+]([O-])c1cccc(C2NCC(c3ccccc3Cl)c3c2[nH]c2ccccc32)c1 (centres undefined),-2.6,1.6,84.8*,0.4
CCCCSc1nnc(CCCCCNC(=O)OC(C)(C)C)o1,-3.7,-0.6,79.5*,-1.7
O=C(CSc1ncnc2c1cnn2-c1ccc(Cl)cc1)NCc1ccc2c(c1)OCO2,-0.1,1.7,72.4*,2.8
CCOc1cc(C(=O)O/N=C(\N)c2ccc([N+](=O)[O-])cc2)cc(OCC)c1OCC,1.6,-2.6,79.3*,5.0
CCCC(=O)Nc1nc2ccc3nc(C)sc3c2s1,-1.1,0.0,75.2*,5.5
OC[C@@H]1CN(Cc2ccc(Cl)cc2)C[C@H](n2cnc3c(NC4CCC4)ncnc32)O1,/,0.5,/,/
CCOc1ccc(NC(=O)CCCOc2cc(=O)n(C)c3ccccc23)cc1,1.0,-0.5,74.2*,2.3
COc1ccccc1N1CCN(C(=O)c2ccc(C(C)(C)C)cc2)CC1,-1.5,0.6,95.8*,0.5
OC(c1ccc(Cl)c(F)c1)c1ncc(-c2cccc(C(F)(F)F)c2)[nH]1 (centres undefined),/,-0.2,/,/
O=C(NCCO)/C(=C\c1cccc([N+](=O)[O-])c1)NC(=O)c1cccs1,/,-0.4,/,/
Cc1nn(Cc2ccc(Cl)cc2)c(C)c1NC(=O)Cn1nc([N+](=O)[O-])c(Cl)c1C,-1.4,0.8,-20.9,-1.2
CCOC(=O)Cn1c(C)c(Br)c(=O)c2cccc(C)c21,-0.1,0.5,91.9*,2.6
Cc1ccc(C(=O)Nc2nc(C(C)(C)C)cs2)s1,12.1,-1.0,77.0*,3.1
CN(C)c1ccc(C(CN)c2c[nH]c3ccccc23)cc1 (centres undefined),-6.0,-1.7,-9.3,2.0
Cc1c(CCOC(=O)c2ccccc2)sc[n+]1Cc1ccccc1,0.6,-2.0,-8.2,0.9
Cc1ccc(Nc2nc(C)c(CCC(C)C)c(=O)[nH]2)cc1,-6.7,4.3,78.0*,1.9
CC1(C(=O)Nc2cccc(NS(C)(=O)=O)c2)CCN1Cc1ccccc1OC(F)F (centres undefined),/,-2.0,/,/
CC[n+]1c(/C=C/c2c[nH]c3ccccc23)ccc2cc(C)ccc21,16.1,/,75.3*,20.7
Cc1cccc(C)c1Nc1c(-c2ccccn2)nc2ccccn12,3.9,-14.0,71.4*,8.4
CCN(CC)CCNc1ccc(CO)c2oc3ccccc3c(=O)c12,/,-1.8,/,/
COc1ccc(OC)c(NC(=O)C2(C)CCN2C(=O)CC2CC2)c1 (centres undefined),/,0.5,/,/
CCC(=O)N(C)C[C@@H]1Oc2ncc(Br)cc2C(=O)N([C@H](C)CO)C[C@H]1C,/,-0.9,/,/
O=C(CSC1=NNC(c2ccccn2)S1)Nc1ccc(C(F)(F)F)cc1 (centres undefined),6.5,1.5,73.4*,28.8
CC(C)(C)c1ccc(C(O)c2ncc(-c3cccc(F)c3)[nH]2)cc1 (centres undefined),/,0.5,/,/
